According to ChEMBL document CHEMBL3351561, “Discovery of 9-(1-anilinoethyl)-2-morpholino-4-oxo-pyrido[1,2-a]pyrimidine-7-carboxamides as PI3Kβ/δ inhibitors for the treatment of PTEN-deficient tumours” (Bioorg Med Chem Lett, 2014):
Values after ≈ are worked out from the molar mass of the structure shown.

Experiments:
[1] = Solubility of the compound in phosphate buffer at pH 7.4; type: physicochemical
Procedure, shortened: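 Solubility was measured from solid material in phosphate buffer at pH 7.4.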

[2] = Intrinsic clearance in human hepatocytes measured per 10^6 cells; type: ADME, cell-based, Hepatocyte; details: read-out: CLH
Procedure, shortened: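 Intrinsic clearance was measured in human hepatocytes and is expressed in µL/min/10^6 cells.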

[3] = Buffer/octanol partition coefficient, log D of the compound at pH 7.4 by shake flask method; type: physicochemical
Procedure, shortened: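 LogD at pH 7.4 was measured by shake-flask with a buffer/octanol volume ratio of 100:1.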

[4] = target: Phosphatidylinositol 4,5-bisphosphate 3-kinase catalytic subunit beta isoform (Homo sapiens, UniProt P42338); test: Inhibition of PI3Kbeta in human MAD-MB-468 cells assessed as inhibition of Ser473 Akt phosphorylation by cellular potency assay
Phosphatidylinositol 4,5-bisphosphate 3-kinase catalytic subunit beta isoform, sequence (P42338 whole entry, canonical isoform): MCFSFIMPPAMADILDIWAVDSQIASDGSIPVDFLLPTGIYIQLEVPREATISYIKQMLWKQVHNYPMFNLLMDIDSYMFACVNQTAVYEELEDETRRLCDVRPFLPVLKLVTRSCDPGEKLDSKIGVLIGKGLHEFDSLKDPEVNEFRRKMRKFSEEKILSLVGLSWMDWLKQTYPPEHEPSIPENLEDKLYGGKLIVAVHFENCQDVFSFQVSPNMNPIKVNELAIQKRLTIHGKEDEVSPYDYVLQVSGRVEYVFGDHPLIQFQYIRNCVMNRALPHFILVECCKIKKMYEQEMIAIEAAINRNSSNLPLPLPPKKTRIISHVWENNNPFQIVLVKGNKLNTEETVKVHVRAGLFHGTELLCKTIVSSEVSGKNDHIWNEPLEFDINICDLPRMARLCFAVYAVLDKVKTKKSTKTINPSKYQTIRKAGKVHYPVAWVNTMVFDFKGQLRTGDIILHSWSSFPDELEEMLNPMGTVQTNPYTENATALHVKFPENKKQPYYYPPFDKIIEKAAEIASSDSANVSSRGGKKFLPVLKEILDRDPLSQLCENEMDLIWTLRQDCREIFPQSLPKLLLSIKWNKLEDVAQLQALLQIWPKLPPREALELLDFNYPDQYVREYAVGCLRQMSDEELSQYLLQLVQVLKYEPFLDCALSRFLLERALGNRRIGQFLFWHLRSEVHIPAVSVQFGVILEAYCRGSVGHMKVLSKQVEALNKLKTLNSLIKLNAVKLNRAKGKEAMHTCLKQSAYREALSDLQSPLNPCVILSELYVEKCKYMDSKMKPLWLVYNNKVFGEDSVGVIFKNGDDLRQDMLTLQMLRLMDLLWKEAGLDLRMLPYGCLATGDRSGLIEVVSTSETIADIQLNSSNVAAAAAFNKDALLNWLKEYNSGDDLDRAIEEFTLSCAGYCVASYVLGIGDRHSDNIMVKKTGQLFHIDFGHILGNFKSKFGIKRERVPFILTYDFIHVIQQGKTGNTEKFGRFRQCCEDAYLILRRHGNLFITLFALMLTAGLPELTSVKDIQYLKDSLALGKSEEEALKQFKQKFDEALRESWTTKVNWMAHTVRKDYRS

[5] = Apparent permeability from apical (pH 6.5) to […] of human Caco2 cells; type: ADME, cell-based; details: Caco-2, pH 6.5

Row | Compound | solubility [1] [µM] | hepatocyte CLint [2] [µL/min/1e6 cells] | logD [3] | IC50 [4] [nM] | Papp A→B [5] [×10⁻⁶ cm/s]
1 | Cc1cc(C(C)Nc2cccc(Cl)c2)c2nc(N3CCOCC3)cc(=O)n2c1 (centres undefined) | – | – | – | 17 | –
2 | CC(Nc1ccc(Cl)cc1)c1cc(C(=O)NCCN(C)C)cn2c(=O)cc(N3CCOCC3)nc12 (racemic) | – | – | – | 75 | –
3 | CC(Nc1cccc(F)c1)c1cc(C(=O)N(C)C)cn2c(=O)cc(N3CCOCC3)nc12 (racemic) | 23 (≈ 10.1 µg/mL) | 45 | – | 39 | 39
4 | CC(Nc1cccc(F)c1F)c1cc(C(=O)N(C)C)cn2c(=O)cc(N3CCOCC3)nc12 (racemic) | 28 (≈ 12.8 µg/mL) | 9 | 2.7 | 73 | –
5 | CC(Nc1cc(F)cc(F)c1)c1cc(C(=O)N(C)CCO)cn2c(=O)cc(N3CCOCC3)nc12 (racemic) | 930 (≈ 453 µg/mL) | 10 | 2.1 | 8 | –
6 | Cc1cc(C(C)Nc2ccc(F)cc2)c2nc(N3CCOCC3)cc(=O)n2c1 (racemic) | – | – | – | 190 | –
7 | CC(Nc1ccccc1Cl)c1cc(C(=O)NCCN(C)C)cn2c(=O)cc(N3CCOCC3)nc12 (racemic) | – | – | – | 7 | –
8 | CC(Nc1ccc(F)cc1)c1cc(C(=O)NCCN(C)C)cn2c(=O)cc(N3CCOCC3)nc12 (racemic) | – | – | 1.8 | 12 | 0.2
9 | CC(Nc1cccc(F)c1)c1cc(C(=O)NCCN(C)C)cn2c(=O)cc(N3CCOCC3)nc12 (racemic) | – | – | 2 | 2 | 0.3
10 | CC(Nc1cc(F)cc(Cl)c1)c1cc(C(=O)N(C)C)cn2c(=O)cc(N3CCOCC3)nc12 (single isomer, unassigned; (-)) | – | 19 | 3.5 | 11 | –
11 | CC(Nc1cc(F)c(F)c(F)c1)c1cc(C(=O)N(C)C)cn2c(=O)cc(N3CCOCC3)nc12 (single isomer, unassigned; (-)) | 10 (≈ 4.75 µg/mL) | 13 | – | 11 | –

More lines, in order of falling IC50 [4], values ahead:

Row | solubility [1] [µM] | hepatocyte CLint [2] [µL/min/1e6 cells] | logD [3] | IC50 [4] [nM] | Papp A→B [5] [×10⁻⁶ cm/s] | Compound
12 | – | – | – | 530 | – | Cc1ccc(NC(C)c2cc(C(=O)NCCN(C)C)cn3c(=O)cc(N4CCOCC4)nc23)cc1 (racemic)
13 | – | – | – | 81 | – | Cc1cccc(NC(C)c2cc(C)cn3c(=O)cc(N4CCOCC4)nc23)c1 (racemic)
14 | – | – | – | 74 | – | CC(Nc1cccc(C(F)(F)F)c1)c1cc(C(=O)NCCN(C)C)cn2c(=O)cc(N3CCOCC3)nc12 (racemic)
15 | > 1500 | 6 | 2.6 | 29 | 9 | C[C@@H](Nc1cc(F)cc(F)c1)c1cc(C(=O)N2CCN(C)CC2)cn2c(=O)cc(N3CCOCC3)nc12
16 | 316 (≈ 158 µg/mL) | 6 | 2.7 | 25 | – | C[C@@H](Nc1cc(F)cc(F)c1)c1cc(C(=O)N2CCOCC2)cn2c(=O)cc(N3CCOCC3)nc12
17 | 46 (≈ 21.9 µg/mL) | 15 | 2.9 | 25 | – | CC(Nc1cc(F)cc(F)c1F)c1cc(C(=O)N(C)C)cn2c(=O)cc(N3CCOCC3)nc12 (single isomer, unassigned; (-))
18 | – | – | 1.9 | 23 | 0.8 | CC(Nc1ccccc1F)c1cc(C(=O)NCCN(C)C)cn2c(=O)cc(N3CCOCC3)nc12 (racemic)
19 | – | – | – | 10 | – | CC(Nc1cccc(Cl)c1)c1cc(C(=O)NCCN(C)C)cn2c(=O)cc(N3CCOCC3)nc12 (racemic)
20 | – | – | – | 9 | – | Cc1cc(C(C)Nc2cc(F)cc(F)c2)c2nc(N3CCOCC3)cc(=O)n2c1 (centres undefined)
